# MrgX1 agonist: activates human MrgX1 receptor signaling; B-score at 10 µM; hit rate 0.44% among 310,000; Q96LB2; MrgX1-HEK293 cells, Fluo-4 calcium fluorescence, agonist mode; hits give high values;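 active = calcium response B-score plate-corrected fluorescence ratio at least 3 library SD, with starting fluorescence B-score inside 5 SD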
# Target sequence (Q96LB2 whole entry, looked up): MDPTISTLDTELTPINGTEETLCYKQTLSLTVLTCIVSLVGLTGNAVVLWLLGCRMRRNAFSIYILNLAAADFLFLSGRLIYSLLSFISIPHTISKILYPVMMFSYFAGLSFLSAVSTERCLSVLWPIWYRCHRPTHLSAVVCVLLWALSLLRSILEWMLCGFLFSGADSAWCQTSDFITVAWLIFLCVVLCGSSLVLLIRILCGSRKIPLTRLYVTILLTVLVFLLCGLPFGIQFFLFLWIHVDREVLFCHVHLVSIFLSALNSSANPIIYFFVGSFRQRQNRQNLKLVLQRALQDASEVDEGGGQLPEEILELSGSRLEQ
#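 Assay system: stable human MrgX1 HEK293 cell line. Quantity: 15,000 cells per well. Schedule: cells plated overnight, dye loaded 0.5 h 37 °C, 0.5 h room temperature. Detection: Fluo-4 NW calcium-flux fluorescence, kinetic read. Read-out basis: peak-minus-minimum fluorescence over baseline, converted to B scores. Control set: positive and negative control wells on each plate.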
# RGS4 act: potentiators or activators of RGS4 | HEK293 M3R/inducible RGS4, carbachol calcium flux Fluo4; hits give low values | B-score at 10 µM | hit rate 0.92% among 310,000;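 active = B-score of the integrated calcium signal more than 4 SD below the library mean, with starting fluorescence not abnormally high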;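 also: negative B-score means reduced calcium response which marks RGS4 activation or potentiation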
#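 System – HEK293 FlpIn-TREx cells, stable M3R, doxycycline-inducible RGS4 · Reagent – ECmax carbachol challenge · Times – compound preincubation 20 min at room temperature before agonist · Technique – Fluo4 fluorescence kinetic imaging of calcium · Measure – B score of integrated Fluo4 ratio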
# RGS4 inh: inhibitors of human RGS4; B-score at 10 µM; hit rate 0.45% among 310,000; HEK293 M3R/RGS4 inducible, Fluo-4 calcium flux; hits give high values; triggered by carbachol at its EC20; AID 463165;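 active = B-score, a plate-corrected calcium signal, over three deviations above library mean, with baseline fluorescence within five deviations of library mean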;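 also: RGS4 expression induced by doxycycline in cells with stable M3 receptor; B-score is computed from the integrated fluorescence ratio over baseline after carbachol; higher B-score means a larger calcium signal and so more RGS4 inhibition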
# Target sequence (P49798 whole entry, looked up): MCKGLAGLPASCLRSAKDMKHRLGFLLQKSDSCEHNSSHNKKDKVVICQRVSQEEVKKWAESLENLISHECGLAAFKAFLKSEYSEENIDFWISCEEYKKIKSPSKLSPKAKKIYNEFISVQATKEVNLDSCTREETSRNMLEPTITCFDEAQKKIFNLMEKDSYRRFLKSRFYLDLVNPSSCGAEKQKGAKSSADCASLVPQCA
# MrgX1 PAM: human MrgX1 positive allosteric modulation, primary screen; Q96LB2; MrgX1-HEK293, Fluo-4 calcium flux, FDSS; hits give high values; B-score at 10 µM; hit rate 0.63% among 310,000; AID 588675;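 active = plate-corrected calcium response at least 3 library SD above typical, normal starting fluorescence, not activating the receptor alone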;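 also: compound read alongside a low EC10 to EC30 dose of BAM8-22 agonist; peak minus trough fluorescence over baseline measured at the second addition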
# MrgX1 antagonist: blocks BAM8-22 activation of human MrgX1 receptor | Q96LB2 | MRGX1-HEK293 calcium flux, Fluo-4, BAM8-22 antagonism; hits give low values | B-score at 10 µM | hit rate 1.3% among 310,000 | AID 588676;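 active = calcium-response B-score plate-corrected more than 3 library SD below zero, starting fluorescence within 5 deviations, no agonist response on first addition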;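 also: peak minus trough fluorescence over baseline after final BAM8-22 challenge near maximal dose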
# MrgX1 ant reconf: confirmation of human MrgX1 receptor antagonists | shares compounds with MrgX1 antagonist | hit rate 19% among 2,300 | MrgX1-HEK293, BAM8-22 calcium flux, Fluo-4; hits give low values | remaining BAM8-22 calcium response % of control (hits give low values), % at 10 µM;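 active = remaining agonist calcium response no higher than 100% minus 3 SD of agonist-only control wells, with starting fluorescence near control levels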;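 also: agonist BAM8-22 given at a near maximal EC90 to ECmax level; peak minus minimum fluorescence divided by baseline after agonist addition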
# HEK293 Ca flux: activity in parental HEK293 cells lacking MrgX1. shares compounds with MrgX1 antagonist. Fluo-4 calcium fluorescence, FDSS. fluorescence ratio F(max-min)/F0 at 10 µM. hit rate 2% among 4,000. AID 624111;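 active = duplicate-averaged calcium fluorescence ratio at least three times the standard deviation of buffer wells, a nonspecific response in parental cells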
# HEK293 Ca counter: activity in parental HEK293 cells without MrgX1 | shares compounds with MrgX1 antagonist | parental HEK293 calcium flux, Fluo-4 fluorescence ratio; hits give high values | fluorescence ratio F(max-min)/F0 at 10 µM | hit rate 0.4% among 4,000 | AID 624114;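 active = calcium fluorescence ratio, averaged over duplicates, at least 3 SD of the buffer-well ratio, meaning a nonspecific response in receptor-free cells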;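 also: untransfected parental HEK293 lacking MrgX1 used as counterscreen for MrgX1 allosteric activators; fluorescence change taken during the second addition on a kinetic imager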
# HEK293 Ca cntr2: counter-screen for MrgX1 activators: effect in parental HEK293 cells | hit rate 8.7% among 4,000 | shares compounds with MrgX1 antagonist | AID 624115 | Fluo-4 calcium fluorescence (FDSS); hits give high values | fluorescence ratio F(max-min)/F0 at 10 µM;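 active = calcium fluorescence ratio at least three times the spread of buffer wells, meaning a non-specific response in parental cells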
# Hits are given with their value; n = inactive; x = not tested or not shown. Shown are actives, neighbours in structure and some others; about 3.5% of the full set was active somewhere.
SMILES,MrgX1 agonist,RGS4 act,RGS4 inh,MrgX1 PAM,MrgX1 antagonist,MrgX1 ant reconf,HEK293 Ca flux,HEK293 Ca counter,HEK293 Ca cntr2
CCOc1ccc(N(CC(=O)NCc2ccc(F)cc2)C(=O)c2ccco2)cc1,n,n,n,n,n,x,x,x,x
NS(=O)(=O)c1ccc(N/N=C/c2ccncc2)cc1,n,n,n,n,n,x,x,x,x
Cn1c(SCC(=O)Nc2ccc3c(c2)OCCO3)nnc1-c1ccco1,n,n,n,n,-4.9,n,n,n,n
C=C1c2ccccc2NC(=O)N1c1ccc(C)cc1,n,n,n,n,-8.69,n,n,n,n
Cc1ccsc1C(=O)N(Cc1nnc(-c2ccccc2Cl)o1)C1CC1,n,n,n,n,-5.8,n,n,n,n
COc1ccc2cc(CCNC(=O)c3ccc(Br)o3)c(=O)[nH]c2c1,n,n,n,n,-5.3,n,n,n,n
COc1ccc(CC(=O)Nc2cc(=O)n(C)c(=O)n2C)cc1,n,n,n,n,-7.7,n,n,n,n
CCOC(=O)C1CCN(c2ncnc3c2cnn3-c2ccccc2)CC1,n,n,n,n,-5.04,n,n,n,n
Cc1ccc(-c2ccccc2)n1-c1ccc(C(=O)O)cc1,n,n,n,n,-4.6,78%,n,n,n
Clc1ccc(-n2nnnc2-c2ccccc2)cc1,n,x,x,n,n,x,x,x,x
COc1cc(C)c(S(=O)(=O)NC2CC(C)(C)NC(C)(C)C2)cc1C,n,n,n,n,-8.31,n,n,n,n
CC(C)S(=O)(=O)c1csc(NC(=O)Nc2cccc([N+](=O)[O-])c2)c1Cl,n,n,n,n,n,x,x,x,x
Cc1ccc(NC(=O)CCN2C(=O)CSC2=O)c(C)c1,n,n,n,n,-4.64,n,n,n,n
CCOc1ccc(C(=O)NCC(=O)N2CCC3CCCCC3C2)cc1OCC (stereo unspecified),n,n,n,n,n,x,x,x,x
Cc1ccc(S(=O)(=O)CCc2nc3ccccc3[nH]2)cc1C,n,n,n,n,-4.67,n,n,n,n
CCOc1cccc(NC(=O)/C(C#N)=C\c2cn(CC(=O)O)c3ccccc23)c1,n,n,n,n,n,x,x,x,x
CCOc1ccc(S(=O)(=O)NCCC(=O)NC2CCCCC2)cc1,n,n,n,n,n,x,x,x,x
COc1ccc(NC(=O)CCNS(=O)(=O)c2ccc(C)c(C)c2)cc1OC,n,n,n,n,n,x,x,x,x
c1ccc2[nH]c(CN3CCN(c4ncnc5c4oc4ccccc45)CC3)nc2c1,n,x,x,n,-6.4,n,n,n,n
N#Cc1c(-c2ccc(F)cc2)cc(-c2cccnc2)nc1N,n,n,n,n,n,x,x,x,x
O=C1Nc2ccccc2/C1=C\C(=O)c1ccccc1,n,n,n,n,n,x,x,x,x
COc1ccc(-c2csc(NC(=O)c3ccccc3NS(=O)(=O)c3ccc(C)cc3)n2)cc1,n,n,n,n,-9.02,60.9%,n,n,n
O=C(CCS(=O)(=O)c1ccc(Br)cc1)N1CCN(c2ccccc2F)CC1,n,x,x,n,-5.4,n,n,n,n
CCOc1ccc(NC(=O)CN2CCN(S(=O)(=O)c3ccc(Cl)cc3)CC2)cc1,n,n,n,n,-4.52,n,n,n,n
Cc1ccc(C)c(S(=O)(=O)N2CCCC2CNC(=O)C(=O)NCCc2ccco2)c1 (stereo unspecified),n,n,n,n,n,x,x,x,x
SMILES,MrgX1 agonist,RGS4 act,RGS4 inh,MrgX1 PAM,MrgX1 antagonist,MrgX1 ant reconf,HEK293 Ca flux,HEK293 Ca counter,HEK293 Ca cntr2
Cc1cc(C(=O)NNC(=O)/C=C/c2ccccc2Cl)c(C)o1,n,n,n,n,-15,n,n,n,n
CC(C)(C)NC(=O)CN(C(=O)CCC(=O)Nc1nccs1)c1cccc(C(F)(F)F)c1,n,n,n,n,n,x,x,x,x
CSc1nc2c(c(-c3ccccc3)c1C#N)CCC2,n,n,n,n,-6.5,n,n,n,n
O=C(NCCC1=CCCCC1)N[C@@H](Cc1ccccc1)C(=O)O,n,n,n,n,-9.7,n,n,n,n
CC1(C)N=C(N)N=C(N)N1c1ccccc1,n,n,n,n,n,x,x,x,x
CCOc1ccc(S(=O)(=O)N2CCC(C(=O)NCc3ccncc3)CC2)cc1C,n,n,n,n,n,x,x,x,x
Cc1ccccc1NC(=O)C1C2/C=C\CCCCC21 (stereo unspecified),n,n,n,n,-4.53,n,n,n,n
CCc1sc(NC(=O)COC)nc1-c1ccccc1,n,n,n,n,-4.6,n,n,n,n
COC(OC)c1ccnc(-c2ccc(OC(=O)c3ccccc3)cc2)n1,n,n,n,n,-9.24,n,n,n,n
COc1ccc2cc(OCC(=O)NNC(=O)Nc3ccc(C(C)=O)cc3)ccc2c1,n,n,n,n,n,x,x,x,x
COc1nc(Nc2ccccc2F)nc(OC)n1,n,n,n,n,-8.1,n,n,n,n
CN1CCN(c2ncnc3c2c(-c2ccccc2)cn3-c2ccc(F)cc2)CC1,n,n,n,n,n,x,x,x,x
Cc1ccc(S(=O)(=O)N2[C@@H](c3ccc(Cl)cc3)C(C(=O)O)=CC[C@H]2c2ccc3c(c2)OCO3)cc1,n,x,x,n,n,x,x,x,x
CC1CCN(C(=O)c2[nH]cnc2C(=O)N[C@@H](Cc2ccccc2)C(=O)OC(C)(C)C)CC1,n,n,n,n,-7,n,n,n,n
CC(C)N(Cc1nccn1C)C(=O)CC1C(=O)NCCN1Cc1ccc(F)c(F)c1 (stereo unspecified),n,n,n,n,-6.46,72.1%,n,n,n
COc1ccccc1CNC(=O)[C@@H]1CCCN1S(=O)(=O)c1ccc(C)cc1,n,n,n,n,-6.65,n,n,n,n
C=C(C)CCC(C)N1CCC(n2nccc2NC(=O)CCOc2ccccc2)CC1 (stereo unspecified),n,n,n,n,n,x,x,x,x
COc1ccccc1/C=c1\sc2nc(-c3ccco3)nn2c1=O,n,n,n,n,n,x,x,x,x
CN1CCN(C2CCCCCC2)CC1,n,n,n,n,-5.3,n,n,n,n
O=C(COc1ccc(Cl)cc1)NCCCNC(=O)c1ccccn1,n,n,n,n,n,x,x,x,x
